Article PMC5503476 (Bioorganic & medicinal chemistry letters, 2017)
In brackets after ≈: the same amount, converted by molar mass.

Assays:
[1] = Aqueous solubility by HPLC-UV; type: physicochemical
wild-type HIV-1 (NL4-3) = assay: Anti-HIV activity against wild-type HIV-1; type: cell-based; conditions: Human immunodeficiency virus 1, NL43, TZM-bl, read-out: EC50 NL4-3
Method in brief: (§1)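 Wild-type HIV-1 NL4-3 and the E138K+M184I resistant strain were tested in parallel in TZM-bl cells, with a reference NNRTI alongside. EC50 was read from luciferase reporter gene expression. New analogues were tested up to 100 ng/mL, with at least three experiments (n = 3). Fold change is the resistant-strain EC50 divided by the wild-type EC50.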

Cytotoxicity = type: cell-based; conditions: human, TZM-bl cells
[2] = tested on: NL4-3 variant E138K+M184I; type: cell-based, HIV-1
Method in brief: as §1

NL4-3 variant E138K = type: cell-based, HIV-1
[3] = Human plasma stability assay; type: in vitro ADME
[4] = 0.01 M HCl, pH 2, aqueous with cosolvent or surfactant or cyclodextrin
[5] = EC50(resistant viral strain)/EC50(wild-type viral strain)

SMILES	solubility kinetic at 4 h [1, 4] [µg/mL]	solubility kinetic at 4 h ([1]; phosphate buffer, pH 7.4, aqueous with cosolvent or surfactant or cyclodextrin) [µg/mL]	EC50 (wild-type HIV-1 (NL4-3)) [nM]	CC50 (Cytotoxicity) [nM]	Resistance fold change (FC) E138K+M184I [2, 5]	EC50 ([2]; Human immunodeficiency virus 1, NL43, TZM-bl, read-out: EC50 E138K+M184I) [nM]	Resistance fold change (FC) E138K (NL4-3 variant E138K; [5])	EC50 (NL4-3 variant E138K; Human immunodeficiency virus 1, NL43, TZM-bl, read-out: EC50 E138K) [nM]	half-life at 10 μg/mL [3] [h]
Cc1cc(/C=C/C#N)cc(C)c1Oc1cc(Nc2ccc(C#N)cc2)c(N)cc1C(N)=O [compound 3]	2.09 (≈ 4.94 µM)	0.63 (≈ 1.49 µM)	1.82 ± 0.57	> 23600	1.9	3.55 ± 1.02	1.9	3.55 ± 0.64	–
CC(C)NCC(O)COc1cccc2ccccc12 (stereo not shown) [propranolol]	–	–	–	–	–	–	–	–	80
Cc1cc(/C=C/C#N)cc(C)c1Nc1ccnc(Nc2ccc(C#N)cc2)n1 [compound 2, rilpivirine, reference compound]	86.8 (≈ 237 µM)	–	–	–	–	–	–	–	–
